Assay results of several laboratories.
Protocols differ between the studies behind these lines.
Target: Tyrosine-protein kinase Blk (BLK, Homo sapiens, UniProt P51451)

SMILES	read-out	action	technique	concentration	measurement	value
C1=C/COCc2cc(ccc2OCCN2CCCC2)Nc2nccc(n2)-c2cccc(c2)COC/1	binding			0.1 µM	remaining binding	97%
CC(C)S(=O)(=O)c1ccc2nccc(Nc3ccc4sc(C5CCCC5)nc4c3)c2c1	enzyme activity	inhibitor		1 µM	activity vs control	80%
C[C@H]1CC[C@H](n2c3cnccc3c3cnc(Nc4ccc5c(n4)CCN(C(=O)CO)C5)nc32)CC1	cell-free assay		competition with immobilised ligand	1 µM	remaining binding	53%
CC#CC(=O)N1CCC[C@H]1c1nc(-c2ccc(C(=O)Nc3ccccn3)cc2)c2c(N)nccn12	enzyme activity	inhibitor		1 µM	inhibition	47%
Cc1ccc(NC(=O)c2ccnc(C(F)(F)F)c2)cc1-c1cc(OCCO)nc(N2CCOCC2)c1	binding		competition with immobilised ligand	1 µM	remaining binding	100%
CO[C@@H]1[C@H](N(C)C(=O)c2ccccc2)C[C@H]2O[C@]1(C)n1c3ccccc3c3c4c(c5c6ccccc6n2c5c31)C(=O)NC4	enzyme activity	inhibitor		1 µM	inhibition	79%
COc1ccc2oc(-c3ccc4nc(N)oc4c3)c/c(=N\c3ccccc3NC(=O)CCN)c2c1	binding			1 µM	remaining binding	92%
CCCCC(=O)Nc1ccc(-c2ccc3ncn(CCC)c(=O)c3c2)cn1	binding		competition with immobilised ligand	0.5 µM	remaining binding	83%
